Source: PubChem BioAssay (several laboratories)
Rin1 Abl inh – blocks binding of human Rin1 to Abl; inhibition, % at 7.35 µM; TR-FRET Rin1/Abl binding, biochemical; 0.4% of 360,000 active; P00519+Q13671; in the data active means inhibition above about 5%, passing the limit was not always enough
TbMetRS inhib – blocks T. brucei methionyl-tRNA synthetase activity. 0.4% of 360,000 active. purified T. brucei MetRS, ATP depletion, Kinase-Glo luminescence. AID 624268. inhibition, % at 11.9 µM;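 active means inhibition above a per-plate cutoff of the control wells' mean inhibition plus 3 SD, cut at about 5.5% in these data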;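 further: 0% = DMSO wells median and 100% = median of wells with control inhibitor compound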
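assay system = parasite MetRS enzyme | timing = 15 min preincubation, 2 h reaction, all 25 °C | evaluation = percent inhibition relative to median high and low control wells | medium = HEPES buffer containing pyrophosphatase, BSA, spermine, DTT | compound = single dose, 11.9 µM final nominal, 0.9% final DMSO | detection = Kinase-Glo luminescence, ATP depletion format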
MT1-MMP act inh – inhibitors of human MT1-MMP activation; P50281; HT1080 RFP-PRO-GFP cells, GFP/RFP ratio fluorescence, overnight; percent of plate control window, DMSO zero; GFP/RFP ratio change, % at 20 µM; 0.061% of 360,000 active;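 active means GFP/RFP ratio change of at least 30% with cell ATP level not reduced by more than half and red fluorescence within 50% of control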
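Material: RFP-PRO-GFP reporter HT1080 cells. Dosing: single-point 20 µM compound, 1% DMSO. Controls: DMSO and RFP-L50D-GFP cell wells. Timing: cells overnight before dosing, compound overnight, 37 °C, 5% CO2. Measure: GFP/RFP fluorescence ratio.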
SKN-1 block – C. elegans SKN-1 inhibition. C. elegans VP596 Pgst-4::GFP/RFP ratio, acrylamide-induced, 24 h. inhibition, % at 21.8 µM. 0.49% of 360,000 active;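 active means interference check ratio from 0.5 to 1.5 plus GFP to RFP signal ratio inhibition reaching or exceeding a fixed threshold, cut at about 30% in these data, passing the limit was not always enough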
Arrestin-AP2 inh – human beta-arrestin and AP2 interaction inhibition; FITC-arrestin peptide / GST-AP2 beads, flow cytometry; AP2 beta2 appendage carries R879A mutation; inhibition, % at 10 µM; 0.31% of 340,000 active; AID 504490;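 active means inhibition above a set limit, near 3 SD of compounds lacking own fluorescence, cut at about 54% in these data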;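 further: plate controls were DMSO wells for no effect and 5 µM unlabelled arrestin peptide for full effect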
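Assay system: GST-AP2 R879A bound to glutathione beads, E. coli-expressed; Medium: PBS with 0.05% Tween 20 and 0.1% BSA; Also added: fluorescein-tagged arrestin peptide at 50 nM final; Timing: 12 min plus 1 h, RT; Measured by: flow cytometry, FL1 (488/535 nm); Evaluation: percent drop in bead-associated FITC signal.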
Arr AP2 CP1 – inhibitors of human beta-arrestin and AP2 interaction; shares compounds with Arrestin-AP2 inh; GST-AP2 beads, FITC arrestin peptide binding, flow cytometry; GST-fused beta2-adaptin appendage, R879A mutant; inhibition, % at 10 µM; 2% of 1,300 active;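 active means inhibition above a set limit, roughly 3 SD of non-fluorescent compound noise, cut at about 38% in these data; inactive means inhibition at or below that limit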;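 further: loss of bead fluorescence from 50 nM FITC arrestin peptide bound to appendage; 0% = negative control wells and 100% = excess unlabelled arrestin peptide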
Target sequence (P63010 whole entry, looked up, the tested form may be a part, one chain of several): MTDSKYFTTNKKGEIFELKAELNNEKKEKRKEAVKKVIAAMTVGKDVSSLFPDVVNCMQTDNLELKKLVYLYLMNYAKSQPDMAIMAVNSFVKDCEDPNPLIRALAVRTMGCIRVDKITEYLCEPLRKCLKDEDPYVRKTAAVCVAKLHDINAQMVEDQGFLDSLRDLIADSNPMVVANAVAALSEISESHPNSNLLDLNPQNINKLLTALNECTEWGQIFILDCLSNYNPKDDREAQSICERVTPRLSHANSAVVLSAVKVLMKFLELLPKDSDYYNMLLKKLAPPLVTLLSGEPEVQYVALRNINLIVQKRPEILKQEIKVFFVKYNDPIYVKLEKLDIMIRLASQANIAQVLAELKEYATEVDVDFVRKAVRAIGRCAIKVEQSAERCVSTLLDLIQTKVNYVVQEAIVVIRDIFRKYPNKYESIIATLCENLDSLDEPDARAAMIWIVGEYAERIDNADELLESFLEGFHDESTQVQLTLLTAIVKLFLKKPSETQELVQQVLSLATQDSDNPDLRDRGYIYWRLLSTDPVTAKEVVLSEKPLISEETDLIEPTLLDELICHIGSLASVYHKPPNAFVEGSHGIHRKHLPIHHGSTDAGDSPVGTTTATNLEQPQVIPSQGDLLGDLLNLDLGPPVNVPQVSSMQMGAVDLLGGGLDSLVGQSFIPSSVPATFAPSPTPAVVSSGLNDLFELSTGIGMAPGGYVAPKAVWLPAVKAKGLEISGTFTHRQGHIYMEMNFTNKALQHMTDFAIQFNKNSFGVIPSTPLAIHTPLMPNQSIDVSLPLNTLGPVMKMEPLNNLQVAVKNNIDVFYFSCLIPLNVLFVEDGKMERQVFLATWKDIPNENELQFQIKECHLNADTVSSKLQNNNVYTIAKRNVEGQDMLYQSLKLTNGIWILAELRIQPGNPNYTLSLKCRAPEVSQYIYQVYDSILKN
GST GSH counter – counter-screen for beta-arrestin AP2 inhibitors: GST-GSH bead binding. shares compounds with Arrestin-AP2 inh. GST-fluorescein binding to GSH beads, fluorescence. inhibition, % at 10 µM. 2% of 1,300 active. AID 588338;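 active means inhibition above 50%, about 3 SD of the inhibition seen with non-fluorescent compounds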;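 further: fluorescein maleimide labelled GST captured on 4 micron glutathione beads; higher means more loss of bead fluorescence from quenching or blocked binding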
Numbers without * were called inactive; x = not tested or not shown. The list is not random: actives were taken first. Their share in the collection is about 1.6%.

SMILES	Rin1 Abl inh	TbMetRS inhib	MT1-MMP act inh	SKN-1 block	Arrestin-AP2 inh	Arr AP2 CP1	GST GSH counter
Cc1ccc(NC(=O)CC(=O)c2ccccc2)cc1C	-1	-1	3	11	12	4	0
O=C(CCCC(=O)Nc1cccnc1)Nc1cccnc1	1	0	-2	6	82*	-8	x
CNc1snc(C)c1C(=O)OC(C)C(=O)Nc1ccc(F)cc1 (stereo not given)	-1	-1	4	1	-2	x	x
CCOC(=O)c1ccc(N2N=C(C)/C(=C/C=C/c3ccco3)C2=O)cc1	0	0	-1	9	3	x	x
COC(=O)c1c(NC(=O)CN2C(=O)NC3(CCc4ccccc4C3)C2=O)sc2c1CCCCC2 (stereo not given)	-3	0	1	1	106*	7	2
COc1ccccc1C(=O)NCCC(=O)N1CCN(C(C)=O)CC1	3	0	-1	-8	61*	9	-2
COc1ccc(NC(=O)CSCC(=O)Nc2ccc(S(=O)(=O)N3CCCCC3)cc2)cc1	0	0	1	-13	57*	-12	-8
C#Cc1cccc(NC(=O)Cc2cccs2)c1	-1	-1	-2	-9	56*	3	-8
Cn1c(N)c(C(=O)COC(=O)c2ccc(C(F)(F)F)cc2)c(=O)n(C)c1=O	5	0	7	16	-11	-10	-4
COc1cc2c(cc1NC(=O)COc1ccccc1OC)oc1ccccc12	3	1	4	5	-2	-5	2
CC(O)c1nc2ccccc2n1CCCc1ccccc1 (stereo not given)	1	0	1	-1	6	x	x
COc1ccc(C(=O)Nc2ccc(N3CCN(C)CC3)cc2)cc1	1	-1	0	-10	42	x	x
CC(O)c1nc2ccccc2n1Cc1ccccc1 (stereo not given)	-1	0	-3	6	54*	-3	-6
CCOC(=O)C1=C(COC(=O)COc2cc(C)ccc2C)NC(=O)NC1C (stereo not given)	1	0	2	-6	4	-7	-14
CC[N+](CC)=N/N=C1\C=CC[N+]([O-])=C1	x	0	7	1	x	x	x
CCOC(=O)CCCCCC(=O)Nc1ccc2c(c1)C(=O)N([C@@H](C)CO)C[C@H](C)[C@H](CN(C)C(=O)Nc1ccc(C(F)(F)F)cc1)OCCCC[C@H](C)O2	0	0	4	7	x	x	x
C/C(=N/NC(=O)Nc1ccccc1)c1ccc(C)cc1	2	0	x	8	6	x	x
CCOc1ccc(NC(=O)Nc2cnccn2)cc1	-3	1	3	-8	5	-2	-7
CCOc1ccc(-c2csc(NC(=O)CSCC(=O)O)n2)c2ccccc12	7	-1	-1	-1	62*	7	0
COCCNc1nc(NCCN2CCNC2=O)c2sccc2n1	-2	0	4	10	x	x	x
O=C(NCc1ccc(Cl)c(Cl)c1)c1cc(C2CCCCN2C(=O)c2cccs2)on1 (stereo not given)	-4	0	-5	-4	x	x	x
COc1cccc(OCC(O)CN2C(C)CCCC2C)c1 (stereo not given)	0	-2	0	-1	0	x	x
COc1cccc(CNC(=O)[C@@H]2CCCN2C(=O)[C@@H]2CCCN2C(=O)OC(C)(C)C)c1	x	0	3	-3	x	x	x
Cc1cc(NC(=O)c2cnn3c(C(F)F)cc(-c4ccccc4)nc23)no1	1	0	1	-8	1	3	2
O=[N+]([O-])c1cccc(-c2nc(-c3ccccc3)no2)c1	-4	0	-2	8	-19	x	x
SMILES	Rin1 Abl inh	TbMetRS inhib	MT1-MMP act inh	SKN-1 block	Arrestin-AP2 inh	Arr AP2 CP1	GST GSH counter
COc1ccc(S(=O)(=O)N2CCC(C(=O)N3CCCCC3)CC2)cc1OC	2	0	1	8	-17	x	x
Cc1c(C(=O)OCC(=O)c2c(N)n(CC(C)C)c(=O)n(C)c2=O)oc2ccccc12	-4	0	4	9	-15	x	x
COc1cccc(NC(=O)CCCn2c(=O)[nH]c3ccccc3c2=O)c1	-1	1	3	15	27	2	-2
Cc1nn(-c2ccccn2)c2c1C(c1ccsc1)C1=C(CCCC1=O)N2 (stereo not given)	2	0	1	5	105*	-12	3
CN(C)N1C(N)=C(C#N)C(c2ccc(F)cc2)C2=C1CCCC2=O (stereo not given)	3	0	0	3	-2	x	x
CN(Cc1cccc(F)c1)C(=O)c1ccc(S(=O)(=O)N2CCCCCC2)cc1	0	0	-4	-2	18	x	x
COc1ccc(OCCC(=O)Nc2nccs2)cc1	8	0	0	-6	54*	-4	1
CCN(CC(=O)Nc1ccc(NC(C)=O)cc1)C(=O)CCN1C(=O)c2cccc([N+](=O)[O-])c2C1=O	-1	-1	-1	-15	64*	-3	-6
O=C(NC1CCCCCC1)c1cc(S(=O)(=O)N2CCOCC2)ccc1N1CCCCC1	-3	-1	-4	23	-8	-8	-4
COc1ccc(CN2CCC3CC2c2cc(-c4cccc(C)c4)ccc23)cc1 (stereo not given)	-1	0	3	-3	-19	x	x
NC(=O)c1cnn2c(-c3cccc(C(F)(F)F)c3)ccnc12	1	0	2	-9	68*	-11	-4
Cc1ccc(N/C=C2/Sc3ccccc3NC2=O)cc1	2	-1	-9	13	83*	12	22
CC(C)C[C@@H](CNCC(=O)[C@H](Cc1ccccc1)NC(=O)c1[nH]cnc1C(=O)N[C@@H](C)CN)NC(=O)c1nc[nH]c1C(=O)N[C@@H](C)C(=O)O	-3	0	-1	1	-7	x	x
O=C(CCNS(=O)(=O)c1ccccc1)NNC(=O)COc1ccc(Cl)cc1	2	0	5	20	-5	x	x
COc1cc2c(cc1NC(=O)C(C)Sc1ccc(C)cc1)oc1ccccc12 (stereo not given)	3	-1	-6	7	21	-3	x
Cc1cc2nc(/C(C#N)=C\c3ccc(-c4ccccc4C(=O)O)o3)[nH]c2cc1C	-1	-1	-115	-7	54*	6	15
COc1ccc(-c2nn(-c3ccccc3)cc2/C=C(\C#N)S(=O)(=O)c2ccccc2)cc1OC	3	-1	1	-2	78*	22	-3
